Reference: ChEMBL document CHEMBL1123559, “Inhibition of phenylethanolamine N-methyltransferase (PNMT) by aromatic hydroxy-substituted 1,2,3,4,-tetrahydroisoquinolines: further studies on the hydrophilic pocket of the aromatic ring binding region of the active site” (J Med Chem, 1987)

T1: Phenylethanolamine N-methyltransferase (Bos taurus, UniProt P10938)
T1 sequence (P10938 whole entry): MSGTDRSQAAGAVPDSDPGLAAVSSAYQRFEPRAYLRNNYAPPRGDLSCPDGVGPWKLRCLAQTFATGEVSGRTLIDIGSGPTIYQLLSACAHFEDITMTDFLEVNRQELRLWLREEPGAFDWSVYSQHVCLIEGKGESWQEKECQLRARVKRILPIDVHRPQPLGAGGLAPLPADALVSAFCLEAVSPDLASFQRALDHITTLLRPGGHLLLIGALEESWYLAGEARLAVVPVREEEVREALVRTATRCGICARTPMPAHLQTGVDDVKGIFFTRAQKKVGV

B1: Phenylethanolamine N-methyltransferase (Bos taurus), P10938 (protein)
chain: T1 sequence (P10938 whole entry)

Molecular target: T1, Phenylethanolamine N-methyltransferase
Experiment: In vitro inhibition of bovine phenylethylamine N-methyl-transferase (PNMT) using radiochemical assay.

| Molecule | Ki [µM] |
| --- | --- |
| COc1ccc2c(c1)C1CC2C[C@H]1N (some centres undefined) | > 2000 |
| Oc1cccc2c1CNCC2 | 1080 |
| Oc1ccc2c(c1)CNCC2 | 2.6 |
| COc1cccc2c1C1CC2C[C@H]1N (some centres undefined) | > 2000 |
| COc1cccc2c1CCNC2 | 550 |
| N[C@H]1C2CCC1c1cc(O)ccc12 (some centres undefined) | 108 |
| COc1ccc2c(c1)CNCC2 | 20 |
| COc1cccc2c1C1CCC2[C@@H]1N (some centres undefined) | 1100 |
| Oc1cc2c(cc1O)CNCC2 | 5.7 |
| N[C@@H]1CC2CC1c1c(O)cccc12 (some centres undefined) | > 3000 |
| COc1ccc2c(c1)C1CCC2[C@@H]1N (some centres undefined) | 735 |
| COc1cccc2c1C1CC2[C@H](N)C1 (some centres undefined) | > 2000 |
| Oc1ccc2c(c1)CCNC2 | 7.8 |
| COc1cccc2c1CNCC2 | 3.8 |
| N[C@H]1C2CCC1c1c(O)cccc12 (some centres undefined) | > 4000 |
| Oc1cccc2c1CCNC2 | 90 |
| c1ccc2c(c1)CCNC2 [1,2,3,4-TETRAHYDROISOQUINOLINE] | 10.3 |
| N[C@@H]1CC2CC1c1cccc(O)c12 (some centres undefined) | > 10000 |
| COc1ccc2c(c1)C1CC2[C@H](N)C1 (some centres undefined) | 1260 |

Tested on: not listed separately
Experiment: Ratio of Vmax to Km
Parameters: unit not given here

| Molecule | Ratio |
| --- | --- |
| NC1C2CC[C@H]1c1ccccc12 (some centres undefined) | 0.12 |
| N[C@@H]1CC2C[C@@H]1c1ccccc12 | 0.01 |
| COc1ccc2c(c1)C1CCC2[C@@H]1N (some centres undefined) | 0.08 |
| COc1cccc2c1C1CC2[C@H](N)C1 (some centres undefined) | 0.02 |
| COc1ccc2c(c1)C1CC2[C@H](N)C1 (some centres undefined) | 0.01 |
| N[C@@H]1CC2CC1c1cc(O)c(O)cc12 (some centres undefined) | 0.06 |

Compound: COc1ccc2c(c1)C1CC2[C@H](N)C1
Experiment: (§1) In vitro inhibition of Phenylethylamine N-Methyltransferase (PNMT) using radiochemical assay.
In short: (§2)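 Bovine adrenal PNMT, partially purified through isoelectric precipitation, was used with phenylethanolamine as the variable substrate. At least three inhibitor concentrations were tested, all below levels giving mixed kinetics. The mix held pH 8.0 phosphate, unlabeled AdoMet (10 μM stock) and [methyl-3H]AdoMet, run 30 min at 37 °C. After a borate quench, product was extracted into toluene/isoamyl alcohol and scintillation counted. Ki and mode came from 1/V vs 1/S plots.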

| Molecule | Km [µM] |
| --- | --- |
| B1 | 602 |

Compound: COc1ccc2c(c1)C1CCC2[C@@H]1N
Experiment: as §1
In short: as §2

| Molecule | Km [µM] |
| --- | --- |
| B1 | 294 |

Compound: COc1cccc2c1C1CC2[C@H](N)C1
Experiment: as §1
In short: as §2

| Molecule | Km [µM] |
| --- | --- |
| B1 | 970 |

Compound: N[C@@H]1CC2C[C@@H]1c1ccccc12
Experiment: as §1
In short: as §2

| Molecule | Km [µM] |
| --- | --- |
| B1 | 392 |

Compound: COc1ccc2c(c1)C1CC2[C@H](N)C1
Experiment: (§3) In vitro inhibition of Phenylethylamine N-Methyltransferase (PNMT) using radiochemical assay expressed as Vmax

| Molecule | Vmax [nmol/min/mg] |
| --- | --- |
| B1 | 0.06 |

Compound: COc1ccc2c(c1)C1CCC2[C@@H]1N
Experiment: as §3

| Molecule | Vmax [nmol/min/mg] |
| --- | --- |
| B1 | 0.23 |

Compound: COc1cccc2c1C1CC2[C@H](N)C1
Experiment: as §3

| Molecule | Vmax [nmol/min/mg] |
| --- | --- |
| B1 | 0.22 |

Compound: N[C@@H]1CC2CC1c1cc(O)c(O)cc12
Experiment: as §3

| Molecule | Vmax [nmol/min/mg] |
| --- | --- |
| B1 | 0.44 |
